MBD2 inh: inhibitors of human MBD2 binding to methylated oligonucleotide; inhibition, % at 4.4 µM; hit rate 0.31% among 370,000; TR-FRET; in the data active = inhibition above about 13%
UHRF1 MBD2 ctr: UHRF1 methyl-DNA binding inhibition; Q96T88; UHRF1 binding to methylated oligo, TR-FRET; inhibition, % at 4.4 µM; hit rate 0.75% among 370,000; in the data active = inhibition above about 21%;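 also: UHRF1 SRA domain binding a hemimethylated CpG hairpin DNA probe; 0% = median of test compound wells and 100% = reference inhibitor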
ABHD5-PLIN5 inh: inhibitors of human ABHD5-perilipin-5 interaction | Split G. princeps luciferase complementation, luminescence, 4 h | hit rate 0.78% among 360,000 | inhibition, % at 4 µM | Q00G26+Q8WTS1;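 active = inhibition above the mean inhibition across every tested compound plus 3 SD, cut at about 22% in these data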;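 also: 0% = DMSO only wells and the 100% control is not disclosed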
Target sequence (Q00G26 whole entry, looked up): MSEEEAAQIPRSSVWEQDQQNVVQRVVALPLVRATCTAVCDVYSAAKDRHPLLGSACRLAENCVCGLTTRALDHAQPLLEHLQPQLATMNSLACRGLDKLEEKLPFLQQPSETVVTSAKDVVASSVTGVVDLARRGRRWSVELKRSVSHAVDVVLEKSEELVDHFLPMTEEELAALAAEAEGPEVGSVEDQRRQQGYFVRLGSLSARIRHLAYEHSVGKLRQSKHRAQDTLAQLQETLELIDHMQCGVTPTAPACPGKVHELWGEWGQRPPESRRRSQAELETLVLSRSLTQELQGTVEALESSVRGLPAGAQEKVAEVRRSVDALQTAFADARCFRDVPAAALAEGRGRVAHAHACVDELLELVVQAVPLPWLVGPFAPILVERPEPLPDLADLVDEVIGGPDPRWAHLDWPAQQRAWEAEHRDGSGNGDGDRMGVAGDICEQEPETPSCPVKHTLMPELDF
Target sequence (Q8WTS1 whole entry, looked up): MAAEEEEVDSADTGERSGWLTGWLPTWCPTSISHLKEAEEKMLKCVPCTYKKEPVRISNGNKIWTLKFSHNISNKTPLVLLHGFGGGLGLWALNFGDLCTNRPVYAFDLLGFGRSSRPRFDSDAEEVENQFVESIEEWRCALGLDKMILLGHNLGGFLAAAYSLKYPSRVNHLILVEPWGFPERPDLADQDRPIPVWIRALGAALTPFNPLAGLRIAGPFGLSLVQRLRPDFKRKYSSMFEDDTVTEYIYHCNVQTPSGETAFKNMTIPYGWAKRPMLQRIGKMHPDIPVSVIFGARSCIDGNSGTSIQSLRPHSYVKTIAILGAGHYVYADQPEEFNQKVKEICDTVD
RBBP9 inh: blocks human serine hydrolase RBBP9; O75884; recombinant RBBP9, FP-Rh probe fluorescence polarization; inhibition, % at 7.94 µM; hit rate 0.2% among 220,000;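 active = inhibition above the campaign mean of all tested compounds plus 3 SD, cut at about 14% in these data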;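 also: plate controls were DMSO wells with RBBP9 for no effect and wells lacking RBBP9 protein for full effect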
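Controls: DMSO-treated enzyme wells and wells lacking RBBP9 | Material: RBBP9 protein | Technique: Fluorescence polarization | Replication: Single well per compound, no replicates | Buffer or medium: Tris-NaCl-Pluronic buffer, pH 8.0 | Timing: 30 min compound preincubation, 45 min probe labeling, 25 °C | Read-out basis: Percent inhibition from mP, scaled between DMSO and no-protein wells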
PRMT1 inh: PRMT1 (human) inhibition, primary screen. Q99873. recombinant PRMT1, activity-based probe fluorescence polarization. inhibition, % at 2.79 µM. hit rate 1.3% among 370,000. AID 652257;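 active = inhibition above about 21% made by adding two undisclosed values, limit read from the data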
LEDGF integ inh: blocks HIV-1 LEDGF/p75-dependent DNA integration. TR-FRET IN-LEDGF/p75 DNA integration, Eu/Cy5. inhibition, % at 3.7 µM. hit rate 0.64% among 370,000;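 active = inhibition above the screen-wide mean plus 3 SD, cut at about 13% in these data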;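 also: signal is the Cy5 over europium emission ratio at 671 and 618 nm; 0% = plate median of compound wells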
ABHD5 PLIN5 conf: ABHD5-PLIN5 interaction inhibition, confirmed | shares compounds with ABHD5-PLIN5 inh | biochemical ABHD5-PLIN5 interaction, luminescence | inhibition, % at 4 µM | hit rate 67% among 2,200; in the data active = inhibition above about 23%;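 also: 0% = DMSO vehicle wells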
HNF4 counter: HNF4 split-luciferase signal hit, counter-screen; inhibition, % at 4 µM; hit rate 77% among 2,200; HNF4 dimerization, luminescence, biochemical; AID 651674; shares compounds with ABHD5-PLIN5 inh;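 active = mean inhibition across replicate wells exceeding the computed hit threshold, cut at about 13% in these data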;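 also: light from luciferase halves that rejoin when HNF4 fusion proteins dimerize; 0% = DMSO only wells and the 100% control is not given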
PRMT1 inh conf: PRMT1 (human) inhibition, FP confirmation | shares compounds with PRMT1 inh | recombinant His-PRMT1, activity-based probe fluorescence polarization | inhibition, % at 2.79 µM | hit rate 42% among 3,300 | AID 687036;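 active = mean inhibition across replicates above the hit cutoff derived for the earlier primary screen, cut at about 22% in these data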
UHRF1 ctr MBD2: UHRF1 methyl-oligo binding inhibition as MBD2 counter-screen | shares compounds with MBD2 inh | hit rate 25% among 1,000 | inhibition, % at 4.4 µM | AID 720530 | UHRF1 binding to methylated oligonucleotide, TR-FRET; in the data active = inhibition above about 21%;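 also: UHRF1 SRA domain binding a labeled hemimethylated CpG hairpin DNA; 0% = vehicle only and 100% = reference inhibitor with vehicle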
MBD2 confirm: confirmation of human MBD2-DBD methylated oligonucleotide binding inhibitors; shares compounds with MBD2 inh; TR-FRET MBD2-DBD binding to methylated oligonucleotide; inhibition, % at 4.4 µM; hit rate 26% among 1,000
IN multimer up: activates HIV-1 integrase multimerization in LEDGF counter-screen; shares compounds with LEDGF integ inh; TR-FRET HIV-1 integrase multimerization, biochemical; activation, % at 7.7 µM; hit rate 17% among 2,000; AID 1053131; in the data active = activation above about 8.9%
TR-FRET interf: counter-screen for LEDGF/p75 integration inhibitors: TR-FRET optical interference; 2,000 tested, under 10 active; AID 1053135; TR-FRET optical interference counterscreen, HIV-1 IN multimerization; inhibition, % at 7.7 µM; shares compounds with LEDGF integ inh;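 active = inhibition above the mean over all tested compounds plus 3 SD, which no compound reached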;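 also: 0% = integrase with antibodies and DMSO and 100% = antibodies without integrase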
LEDGF integ conf: confirmation of HIV-1 LEDGF/p75-dependent integration inhibitors | TR-FRET LEDGF/p75-dependent HIV-1 integration, biochemical | shares compounds with LEDGF integ inh | hit rate 36% among 2,000 | inhibition, % at 3.7 µM
* = called active by the depositor; / = no result shown. Hits are enriched below; roughly 3.1% of the tested compounds scored in any of these assays. Rule as the data show it, unless noted: active = inhibition above about 14%; inactive = the rest.

SMILES	MBD2 inh	UHRF1 MBD2 ctr	ABHD5-PLIN5 inh	RBBP9 inh	PRMT1 inh	LEDGF integ inh	PRMT1 inh conf	others
O=C1S/C(=C\C=C\c2ccco2)C(=O)N1c1ccccc1	13*	25*	37*	2	40*	40*	9	ABHD5 PLIN5 conf=28*;HNF4 counter=36*;UHRF1 ctr MBD2=7;MBD2 confirm=2;IN multimer up=1;TR-FRET interf=-4;LEDGF integ conf=23*
Cc1nn(CCC(=O)NNC(=O)NCc2ccccc2)c(C)c1[N+](=O)[O-]	4	-2	/	/	1	-1	/
O=C1C(=Cc2ccco2)CCC1=Cc1ccco1	103*	100*	37*	/	53*	91*	50*	ABHD5 PLIN5 conf=59*;HNF4 counter=89*;UHRF1 ctr MBD2=96*;MBD2 confirm=53*;IN multimer up=14*;TR-FRET interf=-73;LEDGF integ conf=93*
O=C(O)c1ccc(S(=O)(=O)c2ccc([N+](=O)[O-])cc2[N+](=O)[O-])cc1	-5	-5	42*	/	30*	2	27*	ABHD5 PLIN5 conf=68*;HNF4 counter=110*
Fc1cccc(F)c1/C=C/c1ccc2ccccc2n1	3	0	-6	-7	2	-3	/
COc1cc2c(cc1OC)C(=O)C(c1ccc3c(c1)OCO3)CC2 (stereo not drawn)	-2	3	2	/	0	-1	/
O=C1C(=Cc2ccco2)CCCC1=Cc1ccco1	15*	52*	39*	/	29*	61*	/	ABHD5 PLIN5 conf=53*;HNF4 counter=63*;IN multimer up=1;TR-FRET interf=-2;LEDGF integ conf=58*
O=C1S/C(=C\C=C\c2ccco2)C(=O)N1c1ccc(O)cc1	4	10	49*	9	31*	31*	4	ABHD5 PLIN5 conf=33*;HNF4 counter=49*;IN multimer up=17*;TR-FRET interf=-60;LEDGF integ conf=28*
CN1\C(=C/C=C/C=C/C=[N+](C)C)C(C)(C)c2ccccc21	-7	-12	24*	-81	33*	7	43*	ABHD5 PLIN5 conf=49*;HNF4 counter=38*
O=C(Nc1ccc2c(c1)CCCN2C(=O)c1cccs1)c1ccccc1	2	-3	4	/	-1	-1	/
COC1=CC(=O)CC(C)C12Oc1cc(OC)cc(OC)c1C2=O (stereo not drawn)	-4	0	2	/	2	0	/
O=C(CSc1nnc(-c2ccc(Cl)cc2)n1C1CCCCC1)NN=Cc1c(O)ccc2ccccc12	-3	-1	/	/	2	-1	/
O=c1[nH]c2c(s1)C(c1ccccc1)C1C3CCC(C3)C1S2 (stereo not drawn)	-2	1	-13	-5	2	1	/
CN1C(c2ccccc2)CC2CN(c3ccccc3)C(=O)C21 (stereo not drawn)	1	-2	/	/	-3	1	/
Cc1ccc(-c2cc(C(=O)NCc3ccco3)c3ccccc3n2)o1	5	8	44*	-8	48*	15*	9	ABHD5 PLIN5 conf=16;HNF4 counter=30*
COC(=O)[C@@]12CCCCC3=C1N(CCC3)C(=O)[C@H]2CC(=O)NCc1cccc(C(F)(F)F)c1	0	1	/	/	0	3	/
Cc1cn2c(=O)c3ncn(C4OC(CO)C(O)C4O)c3n(C)c2n1 (stereo not drawn)	-2	1	/	/	-3	2	/
O=C(Cn1sc2ccccc2c1=O)Nc1ccccc1	-4	0	64*	/	87*	-3	89*	ABHD5 PLIN5 conf=81*;HNF4 counter=116*
Cc1ccc(-c2cc(C(=O)O)c3cc(Br)ccc3n2)o1	2	9	27*	0	77*	14*	81*	ABHD5 PLIN5 conf=79*;HNF4 counter=88*;IN multimer up=16*;TR-FRET interf=-57;LEDGF integ conf=7
Cc1ccc(-c2nnc(SCC(=O)Nc3ccc(OCc4ccccc4)cc3)n2-c2ccc(Cl)cc2)cc1	-2	0	/	/	-4	1	/
CC(C)(C)C(=O)Nc1ccc(/C=C/C(=O)c2ccco2)cc1	-4	-4	37*	/	0	34*	/	ABHD5 PLIN5 conf=61*;HNF4 counter=44*;IN multimer up=0;TR-FRET interf=-1;LEDGF integ conf=-3
O=C1NC(=Nc2ccccc2)S/C1=C\C=C\c1ccco1	4	13	25*	9	21	34*	/	ABHD5 PLIN5 conf=36*;HNF4 counter=55*;IN multimer up=16*;TR-FRET interf=-57;LEDGF integ conf=58*
CCCN1C(=O)SC(CC(=O)Nc2ccccc2)C1=O (stereo not drawn)	0	-4	-2	-1	6	-5	/
Cc1n[nH]c(=S)n(NC(=O)/C=C/C(=O)Nn2c(=S)[nH]nc(C)c2=O)c1=O	15*	41*	4	2	29*	14*	30*	UHRF1 ctr MBD2=16;MBD2 confirm=9;IN multimer up=8;TR-FRET interf=-42;LEDGF integ conf=29*
CCOc1ccc(CCNC(=O)c2cc3ccsc3n2C)cc1OCC	8	2	/	/	2	0	/
SMILES	MBD2 inh	UHRF1 MBD2 ctr	ABHD5-PLIN5 inh	RBBP9 inh	PRMT1 inh	LEDGF integ inh	PRMT1 inh conf	others
O=C(N/N=C/C=C/c1ccc([N+](=O)[O-])cc1)C1COc2ccccc2O1 (stereo not drawn)	-2	-3	3	-7	-1	0	/
COC(=O)C1=C(O)/C(=C\c2ccc(CNS(=O)(=O)c3ccccc3)o2)N=C1C	0	5	6	2	39*	23*	16	IN multimer up=7;TR-FRET interf=-33;LEDGF integ conf=18*
CCOc1cc(/C=C2/C(=O)NN(c3cccc(Cl)c3)C2=O)ccc1O	-1	4	-2	/	18	-2	/
CC(C)C[C@H](NC1(C(=O)NC2CCCCC2)CCCCC1)C(=O)NCC(c1ccccc1)c1ccccc1	0	0	/	/	-2	-1	/
O=C(O)c1ccc(Nc2cc(Cl)c3nonc3c2[N+](=O)[O-])cc1	-11	-2	31*	-1	63*	2	32*	ABHD5 PLIN5 conf=63*;HNF4 counter=95*
N#C/C(=C\c1ccc([N+](=O)[O-])o1)C(=O)Nc1ccc(F)cc1	-1	1	15	-4	31*	21*	11	IN multimer up=1;TR-FRET interf=-3;LEDGF integ conf=12
O=[N+]([O-])c1c(Nc2cccc(O)c2)cc(Cl)c2nonc12	-12	-7	52*	/	60*	1	58*	ABHD5 PLIN5 conf=71*;HNF4 counter=95*
O=C(C[n+]1ccc2ccccc2c1)c1ccccc1	-5	-5	1	4	-2	-3	/

Compound activity deposited in PubChem BioAssay by The Scripps Research Institute Molecular Screening Center.
